Our source for the IC50 and Activity values is ChEMBL document CHEMBL5154713, “Illuminating a Dark Kinase: Structure-Guided Design, Synthesis, and Evaluation of a Potent Nek1 Inhibitor and Its Effects on the Embryonic Zebrafish Pronephros” (J Med Chem, 2022).

Data set [1] addresses T1, Serine/threonine-protein kinase Nek1 (Homo sapiens, UniProt Q96PY6).
T1 sequence (Q96PY6 whole entry): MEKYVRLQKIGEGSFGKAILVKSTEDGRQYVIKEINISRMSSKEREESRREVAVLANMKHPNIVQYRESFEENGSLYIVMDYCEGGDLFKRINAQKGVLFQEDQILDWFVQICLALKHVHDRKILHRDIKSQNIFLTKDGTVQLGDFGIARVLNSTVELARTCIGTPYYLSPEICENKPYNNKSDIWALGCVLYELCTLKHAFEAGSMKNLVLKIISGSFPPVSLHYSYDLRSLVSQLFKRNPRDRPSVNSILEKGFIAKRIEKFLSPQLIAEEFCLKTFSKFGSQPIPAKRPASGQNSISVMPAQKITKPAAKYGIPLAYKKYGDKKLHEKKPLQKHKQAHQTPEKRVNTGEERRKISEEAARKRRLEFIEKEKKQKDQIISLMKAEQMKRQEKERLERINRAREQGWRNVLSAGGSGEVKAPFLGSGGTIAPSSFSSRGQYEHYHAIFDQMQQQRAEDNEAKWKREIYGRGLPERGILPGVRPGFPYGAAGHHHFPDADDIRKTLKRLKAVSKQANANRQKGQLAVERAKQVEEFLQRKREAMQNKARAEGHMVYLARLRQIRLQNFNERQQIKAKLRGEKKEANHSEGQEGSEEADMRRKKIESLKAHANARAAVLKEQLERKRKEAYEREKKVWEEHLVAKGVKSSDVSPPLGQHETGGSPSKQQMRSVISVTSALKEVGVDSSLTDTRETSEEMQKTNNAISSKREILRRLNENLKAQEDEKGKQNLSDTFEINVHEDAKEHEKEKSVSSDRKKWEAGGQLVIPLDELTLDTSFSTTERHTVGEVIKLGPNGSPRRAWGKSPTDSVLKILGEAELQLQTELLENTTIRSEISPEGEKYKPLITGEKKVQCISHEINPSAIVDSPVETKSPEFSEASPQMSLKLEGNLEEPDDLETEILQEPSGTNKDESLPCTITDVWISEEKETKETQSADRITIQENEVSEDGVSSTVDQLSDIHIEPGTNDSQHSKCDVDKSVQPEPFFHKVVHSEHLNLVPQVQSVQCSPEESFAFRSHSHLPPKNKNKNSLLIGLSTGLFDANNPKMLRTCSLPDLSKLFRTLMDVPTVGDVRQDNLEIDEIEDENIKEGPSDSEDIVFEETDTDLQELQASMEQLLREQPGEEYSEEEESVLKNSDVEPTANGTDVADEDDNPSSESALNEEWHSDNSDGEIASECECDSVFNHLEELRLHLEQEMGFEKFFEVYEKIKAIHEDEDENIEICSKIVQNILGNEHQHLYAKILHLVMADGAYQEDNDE
The data set is described as follows: Inhibition of human recombinant NEK1 (1 to 505 residues) using RLGRDKYKTLRQIRQ as substrate incubated for 40 mins in presence of [gamma-33P]-ATP by radiometric scintillation counting assay. In outline: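 Eurofins IC50Profiler radiometric assay on recombinant human Nek1 (1−505), ATP at 10 μM or 90 μM (near Km). Nine concentrations at half-log steps from 10 μM to 1 nM, with vehicle controls. IC50 and 95% CI obtained by four-parameter nonlinear regression. Mean of two independent experiments.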

Data set [2] deals with Serine/threonine-protein kinase tousled-like 1 (Homo sapiens) (UniProt Q9UKI8). Kind of data set: Inhibition of human full length recombinant TLK1 assessed as residual activity at 1 uM using casein as substrate incubated for 40 mins in presence of [gamma 33P]-ATP by radiometric scintillation counting assay relative to control. In outline:
(§1)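 Commercial radiometric panel of 50 kinases. Each recombinant human kinase was tested at a single compound concentration of 1 μM. ATP was set within 15 μM of the apparent Km for ATP for each kinase. Residual activity is relative to control and is the mean of two independent experiments.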

Data set [3] addresses Serine/threonine-protein kinase Nek11 (Homo sapiens) (UniProt Q8NG66). Kind of data set: Inhibition of human full length recombinant NEK11 assessed as residual activity at 1 uM using myelin basic protein as substrate incubated for 40 mins in presence of [gamma 33P]-ATP by radiometric scintillation counting assay relative to control. In outline: as §1
The target in data set [4] is Ephrin type-B receptor 4 (Homo sapiens) (UniProt P54760). The data set is described as follows: Inhibition of recombinant human EphB4 (561 to end residues) assessed as residual activity at 1 uM using poly(Glu, Tyr) 4:1 as substrate at 40 mins in presence of [gamma-33ATP] by scintillation counting based radiometry assay relative to control. A digest of the protocol:
as §1

In data set [5] the target is Protein kinase C alpha type (Homo sapiens) (UniProt P17252). The data set is described as follows: Inhibition of recombinant human full length PKCalpha assessed as residual activity at 1 uM using histone H1 as substrate measured after 40 mins in presence of [gamma33P]ATP by radiometric scintillation counting method relative to control. A digest of the protocol:
as §1

Data set [6] addresses Platelet-derived growth factor receptor beta (Homo sapiens) (UniProt P09619). The data set is described as follows: Inhibition of human PDGFRbeta (557 to end residues) assessed as residual activity at 1 uM using poly(Glu, Tyr) 4:1 as substrate measured after 40 mins in presence of [gamma33P]ATP by scintillation counting method relative to control. In outline:
as §1

The target of data set [7] is Tyrosine-protein kinase receptor TYRO3 (Homo sapiens) (UniProt Q06418). The data set is described as follows: Inhibition of human RSE (451 to end residues) assessed as residual activity at 1 uM using KVEKIGEGTYGVVYK as substrate measured after 40 mins in presence of [gamma33P]ATP by radiometric scintillation counting method relative to control. A digest of the protocol: as §1

The target in data set [8] is Phosphatidylinositol 4,5-bisphosphate 3-kinase catalytic subunit gamma isoform (Homo sapiens) (UniProt P48736). The data set is described as follows: Inhibition of human full length PI3Kgamma assessed as residual activity at 1 uM using phosphatidylinositol-4, 5-bisphosphate as substrate incubated for 40 mins in presence of ATP by HTRF assay relative to control.
In data set [9] the target is Phosphatidylinositol 4,5-bisphosphate 3-kinase catalytic subunit delta isoform (Homo sapiens) (UniProt O00329). Kind of data set: Inhibition of human full length recombinant PI3Kdelta assessed as residual activity at 1 uM using phosphatidylinositol 4,5-bisphosphate as substrate incubated for 40 mins in presence ofATP by HTRF assay relative to control.
A short description of data set [10]: Toxicity in wild-type Zebrafish embryos assessed as lethality at 30 uM measured after 72 hrs. Also on record: species or system Danio rerio. The settings on record: in vivo. A digest of the protocol:
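Wild-type zebrafish embryos with intact chorions were selected at 4 hpf, 15 per group, in E3 medium. At 6 hpf a 10× dilution of a DMSO stock was added to give final concentrations of 0.05–30 μM. Survival was scored every 24 h by heartbeat over 120 h. The 30 μM group was run in 5 replicates and the others at least in triplicate.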

Data set [11] is described as follows: Toxicity in fluorescence-labelled Zebrafish pronephron assessed as increase in growth of fluid-filled cysts at 10 to 20 uM. Also on record: species or system Danio rerio. The settings on record: in vivo, dose 10-20 µM. A digest of the protocol: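 Wild-type embryos exposed from 6 hpf to E3/0.2% DMSO controls or 10 and 20 μM compound, in E3 with 75 μM PTU. At 48 h, 100 nM PT-Yellow for 20 min, washed, then returned to compound up to 96 h total. Anesthetized embryos imaged in agarose molds by widefield microscopy, 33 Z-slices. Tubule fluorescence and area quantified from summed deconvolved projections. n = 3–5.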

A value given as a limit tells only on which side of the number the result lay.

Platelet-derived growth factor receptor beta (Homo sapiens), sequence (P09619 whole entry): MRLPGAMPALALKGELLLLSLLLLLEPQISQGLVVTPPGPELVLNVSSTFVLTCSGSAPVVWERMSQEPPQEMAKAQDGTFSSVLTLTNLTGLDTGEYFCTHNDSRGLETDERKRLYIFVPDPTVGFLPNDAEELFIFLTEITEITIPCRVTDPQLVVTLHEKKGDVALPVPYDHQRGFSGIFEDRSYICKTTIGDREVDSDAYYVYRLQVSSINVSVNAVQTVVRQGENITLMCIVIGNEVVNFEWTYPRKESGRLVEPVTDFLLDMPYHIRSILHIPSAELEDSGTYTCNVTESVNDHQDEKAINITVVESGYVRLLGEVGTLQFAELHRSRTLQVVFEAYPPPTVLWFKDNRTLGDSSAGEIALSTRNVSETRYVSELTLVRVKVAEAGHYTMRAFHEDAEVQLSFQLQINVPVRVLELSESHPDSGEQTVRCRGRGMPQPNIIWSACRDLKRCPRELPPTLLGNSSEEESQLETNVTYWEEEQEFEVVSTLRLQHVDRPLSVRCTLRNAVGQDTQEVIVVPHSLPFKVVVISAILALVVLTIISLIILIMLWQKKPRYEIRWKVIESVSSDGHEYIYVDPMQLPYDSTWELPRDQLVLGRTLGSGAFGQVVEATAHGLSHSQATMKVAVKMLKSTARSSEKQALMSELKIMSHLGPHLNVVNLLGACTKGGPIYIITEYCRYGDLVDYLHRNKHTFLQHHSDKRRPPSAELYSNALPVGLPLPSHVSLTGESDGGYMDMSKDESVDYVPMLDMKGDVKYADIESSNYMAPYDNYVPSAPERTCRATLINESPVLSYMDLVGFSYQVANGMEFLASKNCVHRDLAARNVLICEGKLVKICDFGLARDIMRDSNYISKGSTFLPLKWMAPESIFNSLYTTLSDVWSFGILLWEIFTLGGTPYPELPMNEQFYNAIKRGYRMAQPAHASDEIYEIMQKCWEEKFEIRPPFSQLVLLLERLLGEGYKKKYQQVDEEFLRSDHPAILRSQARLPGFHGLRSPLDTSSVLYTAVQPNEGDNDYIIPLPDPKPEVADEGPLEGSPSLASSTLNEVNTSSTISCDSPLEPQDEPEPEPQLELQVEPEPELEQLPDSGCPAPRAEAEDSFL
Phosphatidylinositol 4,5-bisphosphate 3-kinase catalytic subunit delta isoform (Homo sapiens), sequence (O00329 whole entry, canonical isoform): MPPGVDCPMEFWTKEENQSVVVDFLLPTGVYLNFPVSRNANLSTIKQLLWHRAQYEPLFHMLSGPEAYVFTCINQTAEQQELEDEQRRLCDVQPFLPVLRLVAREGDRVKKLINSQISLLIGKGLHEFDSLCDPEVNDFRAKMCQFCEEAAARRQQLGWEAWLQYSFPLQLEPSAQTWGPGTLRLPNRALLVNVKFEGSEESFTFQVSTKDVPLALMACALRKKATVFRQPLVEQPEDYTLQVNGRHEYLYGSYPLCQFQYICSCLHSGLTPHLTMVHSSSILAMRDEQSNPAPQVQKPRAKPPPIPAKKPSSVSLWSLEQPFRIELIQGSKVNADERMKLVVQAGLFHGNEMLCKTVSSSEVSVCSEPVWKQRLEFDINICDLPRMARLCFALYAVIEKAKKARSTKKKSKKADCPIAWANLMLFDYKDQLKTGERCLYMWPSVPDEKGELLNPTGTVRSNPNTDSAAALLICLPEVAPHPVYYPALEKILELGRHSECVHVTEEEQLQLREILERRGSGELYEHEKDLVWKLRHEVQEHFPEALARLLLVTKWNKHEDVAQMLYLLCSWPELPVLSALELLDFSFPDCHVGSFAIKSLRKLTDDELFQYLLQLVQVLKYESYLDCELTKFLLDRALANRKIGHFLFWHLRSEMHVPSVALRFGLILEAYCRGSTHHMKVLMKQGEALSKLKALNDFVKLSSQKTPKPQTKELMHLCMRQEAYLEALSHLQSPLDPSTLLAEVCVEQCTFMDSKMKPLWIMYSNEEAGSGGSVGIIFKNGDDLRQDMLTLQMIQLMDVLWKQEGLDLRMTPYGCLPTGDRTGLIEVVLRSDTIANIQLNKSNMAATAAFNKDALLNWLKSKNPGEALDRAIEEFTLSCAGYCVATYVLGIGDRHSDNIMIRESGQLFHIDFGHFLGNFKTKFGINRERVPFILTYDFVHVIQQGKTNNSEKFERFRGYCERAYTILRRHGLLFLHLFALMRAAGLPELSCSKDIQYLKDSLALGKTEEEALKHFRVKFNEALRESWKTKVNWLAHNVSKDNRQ
Ephrin type-B receptor 4 (Homo sapiens), sequence (P54760 whole entry): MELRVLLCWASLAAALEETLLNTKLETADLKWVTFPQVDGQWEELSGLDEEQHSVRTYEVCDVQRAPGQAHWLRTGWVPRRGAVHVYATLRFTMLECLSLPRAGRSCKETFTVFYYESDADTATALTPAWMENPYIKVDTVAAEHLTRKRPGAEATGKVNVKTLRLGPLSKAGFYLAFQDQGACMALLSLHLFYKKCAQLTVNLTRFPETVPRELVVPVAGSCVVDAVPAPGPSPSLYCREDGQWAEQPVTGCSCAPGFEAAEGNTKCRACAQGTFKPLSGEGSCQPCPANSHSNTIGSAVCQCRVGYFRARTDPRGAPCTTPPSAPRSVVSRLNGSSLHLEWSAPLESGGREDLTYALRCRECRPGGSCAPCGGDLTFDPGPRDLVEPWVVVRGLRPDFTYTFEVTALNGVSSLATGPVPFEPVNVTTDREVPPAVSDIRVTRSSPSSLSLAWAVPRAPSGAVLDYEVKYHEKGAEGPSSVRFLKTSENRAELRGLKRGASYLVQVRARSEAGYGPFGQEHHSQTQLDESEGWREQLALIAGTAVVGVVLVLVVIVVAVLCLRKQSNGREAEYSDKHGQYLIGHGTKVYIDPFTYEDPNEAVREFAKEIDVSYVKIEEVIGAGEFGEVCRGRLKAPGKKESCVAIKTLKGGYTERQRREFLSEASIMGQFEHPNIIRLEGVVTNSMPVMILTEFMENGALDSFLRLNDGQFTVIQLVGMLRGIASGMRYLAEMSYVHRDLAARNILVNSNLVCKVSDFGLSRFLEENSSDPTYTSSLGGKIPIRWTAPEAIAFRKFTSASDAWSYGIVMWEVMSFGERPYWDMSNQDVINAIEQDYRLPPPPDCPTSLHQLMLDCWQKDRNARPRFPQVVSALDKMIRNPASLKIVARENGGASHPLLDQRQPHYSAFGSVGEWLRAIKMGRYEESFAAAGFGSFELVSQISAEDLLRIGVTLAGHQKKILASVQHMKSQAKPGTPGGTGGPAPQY
Serine/threonine-protein kinase tousled-like 1 (Homo sapiens), sequence (Q9UKI8 whole entry): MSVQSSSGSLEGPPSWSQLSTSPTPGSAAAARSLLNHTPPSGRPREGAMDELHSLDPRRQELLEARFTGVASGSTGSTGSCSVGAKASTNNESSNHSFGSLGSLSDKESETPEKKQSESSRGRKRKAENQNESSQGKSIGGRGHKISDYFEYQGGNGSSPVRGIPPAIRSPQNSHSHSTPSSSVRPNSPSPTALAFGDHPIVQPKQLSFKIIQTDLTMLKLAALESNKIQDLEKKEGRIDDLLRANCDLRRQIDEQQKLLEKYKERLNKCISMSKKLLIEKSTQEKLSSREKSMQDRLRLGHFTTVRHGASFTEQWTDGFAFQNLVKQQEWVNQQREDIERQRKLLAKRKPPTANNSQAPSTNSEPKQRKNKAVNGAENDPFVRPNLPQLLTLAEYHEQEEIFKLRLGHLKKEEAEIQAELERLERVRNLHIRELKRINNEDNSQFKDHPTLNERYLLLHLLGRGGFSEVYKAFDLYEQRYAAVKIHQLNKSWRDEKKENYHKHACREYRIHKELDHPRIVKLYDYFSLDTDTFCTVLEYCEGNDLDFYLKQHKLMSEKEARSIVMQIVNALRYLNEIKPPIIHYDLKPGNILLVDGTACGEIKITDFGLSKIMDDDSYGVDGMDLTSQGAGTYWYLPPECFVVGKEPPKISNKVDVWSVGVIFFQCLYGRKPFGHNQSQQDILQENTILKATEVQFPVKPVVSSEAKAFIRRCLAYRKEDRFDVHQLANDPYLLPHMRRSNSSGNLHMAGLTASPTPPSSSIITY
Tyrosine-protein kinase receptor TYRO3 (Homo sapiens), sequence (Q06418 whole entry): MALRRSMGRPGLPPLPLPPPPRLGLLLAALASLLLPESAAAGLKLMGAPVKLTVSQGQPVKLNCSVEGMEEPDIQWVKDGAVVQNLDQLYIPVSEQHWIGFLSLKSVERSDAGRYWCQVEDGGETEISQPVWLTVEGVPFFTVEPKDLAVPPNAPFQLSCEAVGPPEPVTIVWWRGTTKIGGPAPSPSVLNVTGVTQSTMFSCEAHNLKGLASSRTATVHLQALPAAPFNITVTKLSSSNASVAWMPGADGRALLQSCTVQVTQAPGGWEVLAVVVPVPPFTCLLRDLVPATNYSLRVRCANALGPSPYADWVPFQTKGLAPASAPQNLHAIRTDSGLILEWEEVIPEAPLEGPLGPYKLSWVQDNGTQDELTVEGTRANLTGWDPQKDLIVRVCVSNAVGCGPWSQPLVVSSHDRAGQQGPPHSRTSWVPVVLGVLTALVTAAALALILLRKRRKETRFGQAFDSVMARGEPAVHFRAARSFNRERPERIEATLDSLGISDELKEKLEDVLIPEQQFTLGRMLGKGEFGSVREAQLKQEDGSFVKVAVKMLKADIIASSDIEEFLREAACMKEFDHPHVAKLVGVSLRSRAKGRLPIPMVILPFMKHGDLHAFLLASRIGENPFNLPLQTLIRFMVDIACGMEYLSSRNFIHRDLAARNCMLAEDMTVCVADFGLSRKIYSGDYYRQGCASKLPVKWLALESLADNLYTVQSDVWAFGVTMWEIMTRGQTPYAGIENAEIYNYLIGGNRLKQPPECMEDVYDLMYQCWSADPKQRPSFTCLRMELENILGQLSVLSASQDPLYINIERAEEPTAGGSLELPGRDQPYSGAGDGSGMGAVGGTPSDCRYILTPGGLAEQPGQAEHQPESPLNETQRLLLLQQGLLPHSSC

On to `O=S(=O)(N[C@@H](CO)Cc1c[nH]c2ccccc12)c1ccc(-c2ccnc3[nH]ccc23)cc1`, for which the half-maximal inhibitory concentration (IC50) in data set [1] is 330 nM. For the same compound, the Activity in [2], in data set [3], in data set [4], in data set [5], in [6] and in [7] was more than 75% in each case. Moreover, the Activity in data set [8] was more than 75%; in data set [9], more than 75%; in [10] it was “Toxic”; in data set [11] it was “Toxic”.
